From ChEMBL document CHEMBL1773031, “Maklamicin, an antibacterial polyketide from an endophytic Micromonospora sp” (J Nat Prod, 2011)
pIC50: −log10 of the molar value. In brackets after ≈: the same amount, converted by molar mass.

How the values were obtained:
Bacillus cereus = assay: Antimicrobial activity against Bacillus cereus NBRC 15305 after 20 hrs by microplate reader assay; format: functional; conditions: NBRC 15305, 20 h
In short: (§1)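 Grown in Mueller Hinton broth on a reciprocal shaker for 20 h at 30 °C, then pelleted and resuspended in saline at 1 × 10^5 cells/mL. The suspension was mixed into fresh broth in 96-well plates with test sample in DMSO. Plates were incubated for 20 h at 30 °C, and growth was read as absorbance at 650 nm.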

Micrococcus luteus = assay: Antimicrobial activity against Micrococcus luteus ATCC 9343 after 20 hrs by microplate reader assay; format: functional; conditions: ATCC 9343, 20 h; in short: as §1
MCF7 = assay: Cytotoxicity against human MCF7 cells after 48 hrs by MTT assay; format: functional, cell-based; conditions: MCF7, 48 h
Staphylococcus aureus = assay: Antimicrobial activity against Staphylococcus aureus IFO 12732 after 20 hrs by microplate reader assay; format: functional; conditions: IFO 12732, 20 h; in short: as §1
HeLa = assay: Cytotoxicity against human HeLa cells after 48 hrs by MTT assay; format: functional, cell-based
Bacillus subtilis = assay: Antimicrobial activity against Bacillus subtilis PCI219 after 20 hrs by microplate reader assay; format: functional; conditions: PCI219, 20 h; in short: as §1
Escherichia coli = assay: Antimicrobial activity against Escherichia coli NIH-JC2 after 20 hrs by microplate reader assay; format: functional; conditions: NIH-JC2, 20 h
In short: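 The E. coli preculture was grown in Mueller Hinton broth, shaken for 20 h at 30 °C, centrifuged and suspended in saline at 1 × 10^5 cells/mL. The suspension was combined in broth with sample dissolved in DMSO. Incubation was 20 h at 37 °C, with absorbance at 650 nm read on a microplate reader.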

Enterococcus faecalis = assay: Antimicrobial activity against Enterococcus faecalis NBRC 100480 after 20 hrs by microplate reader assay; format: functional; conditions: NBRC 100480, 20 h; in short: as §1
Candida albicans = assay: Antimicrobial activity against Candida albicans IFO 1594 after 20 hrs by microplate reader assay; format: functional; conditions: IFO 1594, 20 h
In short: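 Yeast Nitrogen Base supplemented with 2% glucose was the medium. Cells were shaken for 20 h at 30 °C, pelleted and resuspended in saline at 1 × 10^5 cells/mL. They were mixed in medium with DMSO sample solution in 96-well plates and incubated for 20 h at 30 °C. Growth was measured as absorbance at 650 nm.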

SMILES | MIC (Bacillus cereus) | MIC (Micrococcus luteus) | pIC50 (MCF7) | MIC (Staphylococcus aureus) | pIC50 (HeLa) | MIC (Bacillus subtilis) | MIC (Escherichia coli) | MIC (Enterococcus faecalis) | MIC (Candida albicans)
C[C@H]1CC[C@@H]2[C@H](C=C[C@H]3[C@H](C)/C=C/C[C@]4(C)C=C(CO)[C@H](C[C@@H](C)O)C[C@]45OC(=O)C(=C5O)C(=O)[C@@]23C)C1 [MAKLAMICIN] | 6.5 µg/mL (≈ 12.4 µM) | 0.2 µg/mL (≈ 0.381 µM) | 4.47 | 13 µg/mL (≈ 24.8 µM) | 4.77 | 1.7 µg/mL (≈ 3.24 µM) | > 50 µg/mL | 13 µg/mL (≈ 24.8 µM) | 50 µg/mL (≈ 95.3 µM)
CN(C)[C@@H]1C(O)=C(C(N)=O)C(=O)[C@@]2(O)C(O)=C3C(=O)c4c(O)cccc4[C@@](C)(O)[C@H]3C[C@@H]12.Cl [TETRACYCLINE HYDROCHLORIDE] | 1.5 µg/mL | 0.1 µg/mL |  | 0.05 µg/mL |  | 0.05 µg/mL | 0.8 µg/mL | 0.2 µg/mL | 
